# Measured values from ChEMBL document CHEMBL1255417, “Correlation between in vitro activity of posaconazole and in vivo efficacy against Rhizopus oryzae infection in mice” (Antimicrob Agents Chemother, 2010).
# The source made the active and inactive calls. The calls are words filed in the database; no cut-off is given here.
# What was measured:
# Rhizopus arrhizus [1] = experiment: Antifungal activity against drug-susceptible Rhizopus oryzae UTHSC 05-1679 after 24 to 48 hrs; format: functional
# Summary of the method: (§1)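 Minimum fungicidal concentration: 20 µl from each microdilution well showing complete inhibition (optically clear) plated on potato dextrose agar, incubated 35°C for 24 to 48 h; MFC taken as lowest drug concentration giving no growth.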
# Rhizopus arrhizus [2] = experiment: Antifungal activity against drug-susceptible Rhizopus oryzae UTHSC 06-2457 at 5 ug by disk diffusion assay; format: functional; conditions: read-out: DIZ
# Summary of the method: (§2)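 Neo-Sensitabs tablet diffusion on Mueller-Hinton agar, run per the mould guidelines. Tablets are 9 mm in diameter and carry 5 ug posaconazole. The read-out is the inhibition zone diameter in mm.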
# Rhizopus arrhizus [3] = experiment: Antifungal activity against drug-susceptible Rhizopus oryzae UTHSC 04-2459 by broth microdilution method; format: functional
# Summary of the method: (§3)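 CLSI broth microdilution for filamentous fungi (M38-A2); MIC recorded in µg/ml against clinical isolates; breakpoints applied at 24 h.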
# Rhizopus arrhizus [4] = experiment: Antifungal activity against drug-susceptible Rhizopus oryzae UTHSC 05-1679 at 5 ug by disk diffusion assay; format: functional; conditions: read-out: DIZ
# Summary of the method: (§4)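 Neo-Sensitabs tablet diffusion on Mueller-Hinton agar, following guidelines for molds; 9 mm tablets containing 5 µg posaconazole; inhibition zone diameter measured in mm; zone breakpoints applied at 24 h.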
# Rhizopus arrhizus [5] = experiment: Antifungal activity against drug-susceptible Rhizopus oryzae UTHSC 02-439 after 24 to 48 hrs; format: functional
# Rhizopus arrhizus [6] = experiment: Antifungal activity against drug-susceptible Rhizopus oryzae UTHSC 04-443 after 24 to 48 hrs; format: functional; summary of the method: as §1
# Rhizopus arrhizus [7] = experiment: Antifungal activity against drug-susceptible Rhizopus oryzae UTHSC 06-1351 after 24 to 48 hrs; format: functional
# Summary of the method: (§5)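 Minimum fungicidal concentration taken from the broth microdilution plates. From each well with complete inhibition (optically clear), 20 ul is plated on potato dextrose agar. Plates are incubated at 35°C for 24 to 48 h. The MFC is the lowest drug concentration giving no growth.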
# Rhizopus arrhizus [8] = experiment: Antifungal activity against drug-intermediate Rhizopus oryzae UTHSC 07-365 after 24 to 48 hrs; format: functional
# Rhizopus arrhizus [9] = experiment: Antifungal activity against drug-susceptible Rhizopus oryzae UTHSC 06-1080 by broth microdilution method; format: functional
# Summary of the method: (§6)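 Posaconazole MIC in ug/ml, determined by broth microdilution following the CLSI guidelines for moulds (M38-A2).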
# Rhizopus arrhizus [10] = experiment: Antifungal activity against drug-susceptible Rhizopus oryzae UTHSC 05-1502 after 24 to 48 hrs; format: functional; summary of the method: as §1
# Rhizopus arrhizus [11] = experiment: Antifungal activity against drug-susceptible Rhizopus oryzae UTHSC 03-112 at 5 ug by disk diffusion assay; format: functional; conditions: read-out: DIZ
# Summary of the method: (§7)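 Neo-Sensitabs tablet diffusion on Mueller-Hinton agar, following the guidelines for molds. Tablets were 9 mm in diameter and held 5 µg of drug. The read-out was inhibition zone diameter in mm.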
# Rhizopus arrhizus [12] = experiment: Antifungal activity against drug-susceptible Rhizopus oryzae UTHSC 06-4035 by broth microdilution method; format: functional; summary of the method: as §6
# Rhizopus arrhizus [13] = experiment: Antifungal activity against drug-susceptible Rhizopus oryzae UTHSC 03-51 infected in OF1 mouse assessed as increase in mouse survival at 20-30 mg/kg, po bid treated 24 hrs after fungal infection; format: functional, organism-based
# Summary of the method: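 Male OF1 mice (30 g) immunosuppressed 1 day before infection with cyclophosphamide 200 mg/kg i.p. plus 5-fluorouracil 150 mg/kg i.v.; challenged i.v. via tail vein with 2 × 10^4 CFU; oral gavage twice daily for 7 days from 24 h post-challenge; ceftazidime 5 mg/day s.c. days 1–7; untreated controls; 10 mice/group; survival checked daily to day 20.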
# Rhizopus arrhizus [14] = experiment: Antifungal activity against drug-susceptible Rhizopus oryzae UTHSC 03-511 by broth microdilution method; format: functional; summary of the method: as §3
# Rhizopus arrhizus [15] = experiment: Antifungal activity against drug-intermediate Rhizopus oryzae UTHSC 05-3032 infected in OF1 mouse assessed as reduction in brain fungal load at 10-30 mg/kg, po bid treated 24 hrs after fungal infection; format: functional, organism-based
# Summary of the method: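 Tissue burden in immunosuppressed male OF1 mice, using cyclophosphamide 200 mg/kg i.p. plus 5-fluorouracil 150 mg/kg i.v. on day −1. Mice received 2 × 10^4 CFU i.v. by tail vein, then oral gavage at 10, 20 or 30 mg/kg BID from 24 h post-challenge, with ceftazidime cover; untreated controls. Groups of 10 were killed on day 4. Kidneys and brains were homogenized in 2 ml saline, serially diluted 10-fold, plated on PDA and counted after 24 h at 35°C.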
# Rhizopus arrhizus [16] = experiment: Antifungal activity against drug-susceptible Rhizopus oryzae UTHSC 03-511 after 24 to 48 hrs; format: functional; summary of the method: as §1
# Rhizopus arrhizus [17] = experiment: Antifungal activity against drug-susceptible Rhizopus oryzae UTHSC 05-3111 at 5 ug by disk diffusion assay; format: functional; conditions: read-out: DIZ; summary of the method: as §2
# Rhizopus arrhizus [18] = experiment: Antifungal activity against drug-susceptible Rhizopus oryzae UTHSC 06-1080 at 5 ug by disk diffusion assay; format: functional; conditions: read-out: DIZ; summary of the method: as §2
# Rhizopus arrhizus [19] = experiment: Antifungal activity against drug-susceptible Rhizopus oryzae UTHSC 03-547 by broth microdilution method; format: functional; summary of the method: as §3
# Rhizopus arrhizus [20] = experiment: Antifungal activity against drug-intermediate Rhizopus oryzae UTHSC 05-114 at 5 ug by disk diffusion assay; format: functional; conditions: read-out: DIZ; summary of the method: as §7
# Rhizopus arrhizus [21] = experiment: Antifungal activity against drug-susceptible Rhizopus oryzae UTHSC 03-3110 at 5 ug by disk diffusion assay; format: functional; conditions: read-out: DIZ; summary of the method: as §4
# Rhizopus arrhizus [22] = experiment: Antifungal activity against drug-susceptible Rhizopus oryzae UTHSC 03-228 by broth microdilution method; format: functional
# Summary of the method: (§8)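 Broth microdilution MIC in µg/ml, run per the CLSI (formerly NCCLS) guideline for filamentous fungi, M38-A2.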
# Rhizopus arrhizus [23] = experiment: Antifungal activity against drug-susceptible Rhizopus oryzae UTHSC 06-434 after 24 to 48 hrs; format: functional; summary of the method: as §5
# Rhizopus arrhizus [24] = experiment: Antifungal activity against drug-susceptible Rhizopus oryzae UTHSC 06-2374 at 5 ug by disk diffusion assay; format: functional; conditions: read-out: DIZ; summary of the method: as §2
# Rhizopus arrhizus [25] = experiment: Antifungal activity against drug-susceptible Rhizopus oryzae UTHSC 412-546 at 5 ug by disk diffusion assay; format: functional; conditions: read-out: DIZ
# Rhizopus arrhizus [26] = experiment: Antifungal activity against drug-intermediate Rhizopus oryzae infected in OF1 mouse assessed as mouse survival at 30 mg/kg, po bid treated 24 hrs after fungal infection; format: functional
# Summary of the method: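 Survival model in male OF1 mice, 30 g. Mice were immunosuppressed 1 day before infection with cyclophosphamide 200 mg/kg i.p. plus 5-fluorouracil 150 mg/kg i.v., then infected i.v. via lateral tail vein with 2 × 10^4 CFU in 0.2 ml saline. Oral gavage at 10, 20 or 30 mg/kg BID began 24 h post-challenge for 7 days. Ceftazidime 5 mg/day s.c. was given days 1–7. Groups of 10 were checked daily for 20 days; untreated controls.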
# Rhizopus arrhizus [27] = experiment: Antifungal activity against drug-susceptible Rhizopus oryzae UTHSC 05-1502 at 5 ug by disk diffusion assay; format: functional; conditions: read-out: DIZ; summary of the method: as §4
# Rhizopus arrhizus [28] = experiment: Antifungal activity against drug-susceptible Rhizopus oryzae UTHSC 06-329 after 24 to 48 hrs; format: functional; summary of the method: as §5
# Rhizopus arrhizus [29] = experiment: Antifungal activity against drug-intermediate Rhizopus oryzae UTHSC 07-365 at 5 ug by disk diffusion assay; format: functional; conditions: UTHSC 07-365, read-out: DIZ; summary of the method: as §7
# Rhizopus arrhizus [30] = experiment: Antifungal activity against drug-susceptible Rhizopus oryzae UTHSC 03-1826 by broth microdilution method; format: functional; summary of the method: as §8
# Rhizopus arrhizus [31] = experiment: Antifungal activity against drug-susceptible Rhizopus oryzae UTHSC 05-1817 by broth microdilution method; format: functional; summary of the method: as §3
# Rhizopus arrhizus [32] = experiment: Antifungal activity against drug-susceptible Rhizopus oryzae UTHSC 04-2159 at 5 ug by disk diffusion assay; format: functional; conditions: read-out: DIZ; summary of the method: as §4
# Rhizopus arrhizus [33] = experiment: Antifungal activity against drug-susceptible Rhizopus oryzae UTHSC 04-1241 by broth microdilution method; format: functional; summary of the method: as §3
smiles,measurement,setting,value
CC[C@@H]([C@H](C)O)n1ncn(-c2ccc(N3CCN(c4ccc(OC[C@@H]5CO[C@@](Cn6cncn6)(c6ccc(F)cc6F)C5)cc4)CC3)cc2)c1=O [POSACONAZOLE],MFC,Rhizopus arrhizus [1],0.5 µg/mL
same,zone of inhibition at 5 µg/disc,Rhizopus arrhizus [2],14 mm
same,MIC,Rhizopus arrhizus [3],1 µg/mL
same,zone of inhibition at 5 µg/disc,Rhizopus arrhizus [4],18 mm
same,MFC,Rhizopus arrhizus [5],0.5 µg/mL
same,MFC,Rhizopus arrhizus [6],1 µg/mL
same,MFC,Rhizopus arrhizus [7],0.5 µg/mL
same,MFC,Rhizopus arrhizus [8],16 µg/mL
same,MIC,Rhizopus arrhizus [9],1 µg/mL
same,MFC,Rhizopus arrhizus [10],1 µg/mL
same,zone of inhibition at 5 µg/disc,Rhizopus arrhizus [11],20 mm
same,MIC,Rhizopus arrhizus [12],0.5 µg/mL
same,Activity,Rhizopus arrhizus [13],Active
same,MIC,Rhizopus arrhizus [14],0.25 µg/mL
same,Activity,Rhizopus arrhizus [15],inactive
same,MFC,Rhizopus arrhizus [16],1 µg/mL
same,zone of inhibition at 5 µg/disc,Rhizopus arrhizus [17],20 mm
same,zone of inhibition at 5 µg/disc,Rhizopus arrhizus [18],18 mm
same,MIC,Rhizopus arrhizus [19],0.25 µg/mL
same,zone of inhibition at 5 µg/disc,Rhizopus arrhizus [20],15 mm
same,zone of inhibition at 5 µg/disc,Rhizopus arrhizus [21],17 mm
same,MIC,Rhizopus arrhizus [22],0.25 µg/mL
same,MFC,Rhizopus arrhizus [23],1 µg/mL
same,zone of inhibition at 5 µg/disc,Rhizopus arrhizus [24],23 mm
same,zone of inhibition at 5 µg/disc,Rhizopus arrhizus [25],15 mm
same,Activity,Rhizopus arrhizus [26],10%
same,zone of inhibition at 5 µg/disc,Rhizopus arrhizus [27],21 mm
same,MFC,Rhizopus arrhizus [28],0.5 µg/mL
same,zone of inhibition at 5 µg/disc,Rhizopus arrhizus [29],15 mm
same,MIC,Rhizopus arrhizus [30],0.5 µg/mL
same,MIC,Rhizopus arrhizus [31],0.25 µg/mL
same,zone of inhibition at 5 µg/disc,Rhizopus arrhizus [32],20 mm
same,MIC,Rhizopus arrhizus [33],0.5 µg/mL
